Assay outcomes (PubChem BioAssay)
An excerpt weighted towards active compounds, which were near 2.6% of everything screened.
Platelet DG rel = modulates dense granule release in human platelets. 300,000 tested, 0.22% active. AID 1663. inhibition, %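 (compounds screened at 7.5 µM in platelet-rich plasma)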. human platelet-rich plasma, SFLLRN dense granule ATP release, luminescence;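 active = mean replicate score, as percent of positive control, at or above 50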
SENP1 FRET inh = inhibitors of human SENP1 SUMO protease catalytic domain; Q9P0U3; recombinant SENP1 catalytic domain, CyPet-SUMO1-YPet FRET cleavage; inhibition, % at 10 µM; 360,000 tested, 0.21% active; AID 624204;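 active = inhibition at least 30% at 10 µM, raw YFP signal under a set limit, fluorescence ratio 0.5 to 1.5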;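 also: 0% = enzyme with DMSO and 100% = no enzyme wells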
Target sequence (Q9P0U3 419-644 limits assumed): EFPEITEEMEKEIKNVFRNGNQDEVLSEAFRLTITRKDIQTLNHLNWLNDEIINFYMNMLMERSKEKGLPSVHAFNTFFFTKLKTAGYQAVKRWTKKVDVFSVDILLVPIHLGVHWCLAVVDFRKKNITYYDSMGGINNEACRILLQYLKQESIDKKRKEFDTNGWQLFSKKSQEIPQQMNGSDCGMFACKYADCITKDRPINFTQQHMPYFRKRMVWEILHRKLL
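Test system: hSENP1 catalytic domain, recombinant; Amount: 20 pM final SENP1 enzyme; Medium: Tris pH 8 buffer plus EDTA, NaCl, BME, BSA, NP40, catalase; Schedule: 50 min enzyme reaction, room temperature, light-protected; Technique: FRET fluorescence in CFP and YFP emission channels; Controls: no-enzyme wells low, DMSO-plus-enzyme wells high control.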
SENP7 block = SENP7 protease inhibition. recombinant SENP7, Z-RLRGG-aminoluciferin luminescence, 40 min. inhibition, % at 5 µM. 330,000 tested, 1.5% active. AID 434973;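 active = inhibition above about 50% at the single test dose, limit read from the data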;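 also: plate controls were DMSO with enzyme for no effect and no enzyme buffer wells for full effect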
SENP6 block = inhibitors of human SENP6 protease | inhibition, % at 10 µM | Q9GZR1 | Recombinant SENP6 catalytic domain, aminoluciferin luminescence | 330,000 tested, 1.8% active;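 active = inhibition above about 50% at the single tested dose, limit read from the data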;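 also: plate controls were DMSO wells with enzyme for no effect and DMSO wells lacking enzyme for full effect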
SENP8 block-1 = inhibitors of human SENP8 protease; purified SENP8, Z-RLRGG-aminoluciferin cleavage, luminescence; inhibition, % at 10 µM; 330,000 tested, 1.2% active; AID 2540; in the data active = inhibition above about 50%
Target sequence (Q96LD8 whole entry, looked up): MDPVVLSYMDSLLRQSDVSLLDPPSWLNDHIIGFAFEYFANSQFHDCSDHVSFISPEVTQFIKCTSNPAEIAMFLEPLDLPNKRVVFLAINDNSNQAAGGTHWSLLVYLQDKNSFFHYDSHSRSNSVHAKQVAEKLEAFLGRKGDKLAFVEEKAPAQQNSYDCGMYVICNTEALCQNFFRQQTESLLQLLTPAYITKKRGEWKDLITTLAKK
SENP8 block-2 = SENP8 (human) protease inhibition; Q96LD8; recombinant SENP8, Nedd8 substrate fluorescence; inhibition, % at 20 µM; 360,000 tested, 0.64% active; in the data active = inhibition mostly above about 40%, no sharp cut-off; inactive = mostly below about 27%
* marks the source's active call; other numbers are inactive results; nt = not tested or not shown.

SMILES	Platelet DG rel	SENP1 FRET inh	SENP7 block	SENP6 block	SENP8 block-1	SENP8 block-2
COc1ccc(C(=O)NCCCN2CCN(CCCNC(=O)c3ccc(OC)c(OC)c3)CC2)cc1OC	nt	-1	-1	-6	-12	11
CCN(CC)c1ccc(/C=C(\C#N)c2ccccn2)cc1	9	-25	88*	84*	88*	2
CN(CC(=O)Nc1cccc(F)c1)C(=O)CCCNC(=O)c1ccc(Cl)cc1	25	2	-3	-9	0	17
Cn1c(=O)c2ncn(CC(=O)N/N=C/c3ccco3)c2n(C)c1=O	-17	2	1	-20	-2	12
Cc1ccc2nc(NC(=O)Cc3cccs3)sc2c1	-8	0	54*	63*	36	-1
CCOC(=O)c1sc(NC(=O)c2ccc(S(=O)(=O)N(C)C)cc2)cc1C	7	2	4	-3	-4	-4
COc1cc(C(c2sc3nc(C)nn3c2O)N2CCN(c3ccccc3)CC2)cc(OC)c1OC (stereo unspecified)	-1	2	-6	6	6	12
O=C(CCCc1ccccc1)NC12CC3CC(CC(C3)C1)C2	-13	0	-3	13	7	5
C=Cc1ccc(Cn2c(C)c(C(=O)NCc3ccccc3C(F)(F)F)sc2=O)cc1	nt	4	nt	nt	nt	0
COc1cc(CN2CCCC(N3CCN(c4ccccc4C)CC3)C2)ccc1O (stereo unspecified)	1	3	4	-8	1	16
Cc1ccccc1-n1c(=O)cc(N2CCN(C(=O)c3ccco3)CC2)[nH]c1=O	52*	-1	8	7	2	3
Cc1cccc(C)c1NC(=O)C(c1ccccc1)N1CCC(Cc2ccccc2)CC1 (stereo unspecified)	nt	2	nt	nt	nt	14
O=C(c1cc(O)c(O)c([N+](=O)[O-])c1)c1ccccc1F	nt	1	-5	-4	9	39*
C(=N\Nc1nc2ccccc2[nH]1)/c1ccccn1	62*	1	nt	nt	nt	13
Cc1cccc(N=Nc2c(C)[nH]n(C(N)=S)c2=O)c1C	-1	nt	39	77*	65*	nt
CC1CCN(C(=O)c2nc[nH]c2C(=O)O[C@H](C)c2ccccc2)CC1	nt	3	-2	4	3	19
CC(C)C[C@H](NC(=O)[C@@H](O)[C@H](N)Cc1ccccc1)C(=O)O	3	nt	-6	-6	-9	nt
Cc1ccc(N2C(=O)[C@@H]3[C@H](C2=O)C2c4ccccc4C=CN2[C@@H]3C(=O)c2ccco2)c(C)c1 (stereo partly specified)	6	6	51*	43	42	-123
Clc1ccc2[nH]c(-c3ccccc3)cc2c1	nt	-1	60*	70*	62*	-372
O=C(Nc1ccccc1)OCc1cc(-c2ccccc2Cl)on1	52*	-1	-1	-5	-8	10
CCN1C(=O)/C(=C\N2CCCCCC2)SC1=S	-14	-1	3	7	-6	46*
COc1ccccc1C(=O)COC(=O)c1cccs1	nt	-1	3	10	-4	4
O=C1CCCCCCCN1Cc1ccccc1	3	-1	-6	-14	-3	14
CCOc1ccc(-c2nnc(-c3cccs3)o2)cc1OCC	-2	0	-12	-33	-7	-301
Cc1ccc(-n2sc3ccccc3c2=O)cc1	17	0	77*	94*	86*	14
SMILES	Platelet DG rel	SENP1 FRET inh	SENP7 block	SENP6 block	SENP8 block-1	SENP8 block-2
Cc1c(N2C(=O)c3ccccc3C2(O)c2ccccc2)c(=O)n(-c2ccccc2)n1C (stereo unspecified)	-1	3	-1	95*	-2	5
Cc1cc(SCC(=O)N/N=C/c2ccc(O)c(O)c2O)c(C)cc1Br	-6	2	3	1	-3	35*
O=C(/C=C/c1c(Cl)cccc1Cl)Nc1ccncc1	6	0	53*	60*	43	8
CC(C)(C)c1ccc(OC(=O)Nc2ccc(O)c(C(=O)O)c2)cc1	-5	3	18	83*	72*	-263
c1ccc(-c2nnc(-c3ccncc3)o2)cc1	-7	0	-6	6	-2	39
Cc1cc(C)c[n+](-c2[nH]c(=O)sc2/C=N/NC([S-])=Nc2ccccc2)c1	-1	33*	0	-6	3	33
CN(/C(=N/S(=O)(=O)c1cccs1)c1ccccc1)c1ccccc1	-10	3	5	5	4	5
